According to ChEMBL document CHEMBL5705905, “Pharmacological targeting of kinases MST1 and MST2 augments tissue repair and regeneration” (Sci Transl Med, 2016):
Calls of active or inactive are those of the source. No cut-off for these calls is given here.

Key:
HepG2 = assay: Inhibition of Flag-tagged MST1 Y101F mutant (unknown origin) in human HepG2 cells assessed as MOB1 phosphorylation level at 0.3 to 10 uM by immunoblot analysis; assay type: cell-based; conditions: dose 0.3-10 µM
[1] = biological target: Insulin receptor (Homo sapiens) (UniProt P06213); assay: Inhibition of INSR (unknown origin) assessed as remaining activity at 1 uM by Kinome scan method relative to control
Sequence of Insulin receptor (Homo sapiens) (P06213 28-758 limits assumed): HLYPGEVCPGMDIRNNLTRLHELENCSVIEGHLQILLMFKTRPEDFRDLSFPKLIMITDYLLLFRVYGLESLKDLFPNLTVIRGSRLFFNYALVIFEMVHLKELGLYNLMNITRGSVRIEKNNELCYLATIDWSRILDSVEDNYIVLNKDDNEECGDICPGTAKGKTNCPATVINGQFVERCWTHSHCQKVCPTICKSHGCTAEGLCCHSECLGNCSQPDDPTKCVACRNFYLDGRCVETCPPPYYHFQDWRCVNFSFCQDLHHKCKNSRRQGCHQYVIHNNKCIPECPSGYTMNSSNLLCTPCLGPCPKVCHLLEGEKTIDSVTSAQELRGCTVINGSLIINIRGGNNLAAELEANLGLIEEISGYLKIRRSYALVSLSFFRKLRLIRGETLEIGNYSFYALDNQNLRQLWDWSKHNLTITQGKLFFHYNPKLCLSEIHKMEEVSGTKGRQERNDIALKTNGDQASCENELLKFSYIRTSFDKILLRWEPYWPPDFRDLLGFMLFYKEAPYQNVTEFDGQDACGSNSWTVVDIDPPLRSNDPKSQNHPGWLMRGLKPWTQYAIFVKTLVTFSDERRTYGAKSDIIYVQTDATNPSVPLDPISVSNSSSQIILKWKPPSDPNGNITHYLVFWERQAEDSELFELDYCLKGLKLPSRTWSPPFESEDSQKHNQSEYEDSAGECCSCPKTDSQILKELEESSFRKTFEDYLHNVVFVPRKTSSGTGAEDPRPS
Sequence of Insulin receptor (Homo sapiens) (P06213 763-1382 limits assumed): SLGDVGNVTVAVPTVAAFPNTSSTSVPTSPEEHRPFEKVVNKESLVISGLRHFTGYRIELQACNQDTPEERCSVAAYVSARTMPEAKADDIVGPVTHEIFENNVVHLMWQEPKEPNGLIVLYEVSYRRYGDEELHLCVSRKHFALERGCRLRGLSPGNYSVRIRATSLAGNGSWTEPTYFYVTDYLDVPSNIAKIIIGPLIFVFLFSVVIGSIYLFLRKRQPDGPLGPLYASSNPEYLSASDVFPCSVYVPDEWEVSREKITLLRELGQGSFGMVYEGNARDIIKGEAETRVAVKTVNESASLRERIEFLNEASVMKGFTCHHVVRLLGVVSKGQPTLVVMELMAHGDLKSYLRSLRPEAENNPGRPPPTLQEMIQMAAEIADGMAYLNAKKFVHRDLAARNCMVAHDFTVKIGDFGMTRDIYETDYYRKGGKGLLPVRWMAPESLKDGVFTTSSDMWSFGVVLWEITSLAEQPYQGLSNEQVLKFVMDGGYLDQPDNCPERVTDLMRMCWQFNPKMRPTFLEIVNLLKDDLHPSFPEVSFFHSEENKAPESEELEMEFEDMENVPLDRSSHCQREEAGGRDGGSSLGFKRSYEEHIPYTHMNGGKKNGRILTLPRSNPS

[2] = biological target: Serine/threonine-protein kinase MRCK alpha (Homo sapiens) (UniProt Q5VT25); assay: Inhibition of MRCKA (unknown origin) assessed as remaining activity at 1 uM by Kinome scan method relative to control
[3] = biological target: Tyrosine-protein kinase Fgr (Homo sapiens) (UniProt P09769); assay: Inhibition of FGR (unknown origin) assessed as remaining activity at 1 uM by Kinome scan method relative to control
Sequence of Tyrosine-protein kinase Fgr (Homo sapiens) (P09769 2-529 limits assumed): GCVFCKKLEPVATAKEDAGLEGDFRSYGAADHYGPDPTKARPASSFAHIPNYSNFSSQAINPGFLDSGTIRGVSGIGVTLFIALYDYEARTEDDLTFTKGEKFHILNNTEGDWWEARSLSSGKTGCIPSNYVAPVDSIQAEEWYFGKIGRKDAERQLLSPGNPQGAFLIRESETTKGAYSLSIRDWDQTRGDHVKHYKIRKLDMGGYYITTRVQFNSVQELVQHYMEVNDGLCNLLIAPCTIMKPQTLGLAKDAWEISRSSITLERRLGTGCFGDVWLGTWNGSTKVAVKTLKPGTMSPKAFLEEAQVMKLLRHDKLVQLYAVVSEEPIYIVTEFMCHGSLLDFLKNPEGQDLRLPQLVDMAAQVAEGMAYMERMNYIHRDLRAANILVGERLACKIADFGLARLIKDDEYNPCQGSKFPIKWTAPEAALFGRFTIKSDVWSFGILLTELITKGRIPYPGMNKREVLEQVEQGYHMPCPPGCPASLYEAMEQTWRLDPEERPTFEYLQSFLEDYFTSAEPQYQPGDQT

[4] = biological target: Epithelial discoidin domain-containing receptor 1 (Homo sapiens) (UniProt Q08345); assay: Inhibition of DDR1 (unknown origin) assessed as remaining activity at 1 uM by Kinome scan method relative to control
[5] = biological target: Dual specificity mitogen-activated protein kinase kinase 6 (Homo sapiens) (UniProt P52564); assay: Inhibition of MEK6 (unknown origin) assessed as remaining activity at 1 uM by Kinome scan method relative to control
Sequence of Dual specificity mitogen-activated protein kinase kinase 6 (Homo sapiens) (P52564 whole entry): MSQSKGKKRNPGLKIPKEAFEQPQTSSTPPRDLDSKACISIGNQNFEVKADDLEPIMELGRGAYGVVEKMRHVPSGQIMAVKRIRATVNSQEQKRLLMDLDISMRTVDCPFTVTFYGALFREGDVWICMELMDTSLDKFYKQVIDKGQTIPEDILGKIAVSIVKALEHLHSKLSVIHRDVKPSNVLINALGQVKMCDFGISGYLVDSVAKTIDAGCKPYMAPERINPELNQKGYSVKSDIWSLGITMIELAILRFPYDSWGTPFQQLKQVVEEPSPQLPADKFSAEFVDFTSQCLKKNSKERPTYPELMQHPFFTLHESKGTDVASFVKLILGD

[6] = biological target: Serine/threonine-protein kinase 32A (Homo sapiens) (UniProt Q8WU08); assay: Inhibition of YANK1 (unknown origin) assessed as remaining activity at 1 uM by Kinome scan method relative to control
Sequence of Serine/threonine-protein kinase 32A (Homo sapiens) (Q8WU08 whole entry): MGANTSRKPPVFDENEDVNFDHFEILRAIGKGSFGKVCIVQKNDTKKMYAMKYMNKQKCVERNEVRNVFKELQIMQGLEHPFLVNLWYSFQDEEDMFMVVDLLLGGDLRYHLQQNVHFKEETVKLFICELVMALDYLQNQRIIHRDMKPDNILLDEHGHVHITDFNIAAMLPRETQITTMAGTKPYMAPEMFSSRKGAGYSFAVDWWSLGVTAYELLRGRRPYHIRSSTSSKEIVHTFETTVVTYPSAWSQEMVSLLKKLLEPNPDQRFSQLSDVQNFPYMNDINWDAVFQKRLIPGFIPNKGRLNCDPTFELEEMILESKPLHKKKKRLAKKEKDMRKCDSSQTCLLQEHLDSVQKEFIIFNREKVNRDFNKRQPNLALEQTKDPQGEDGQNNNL

Mus musculus [7] = assay: Protection against human hepatocyte transplanted FRG mouse assessed as increase in the ratio of BrdU+/FAH+ cells at 1 mg/kg, ip administrated once a daily for 28 days by H&E staining based immunohistochemical analysis; assay type: functional, organism-based; conditions: Liver, time 28.0 day
Mus musculus [8] = assay: Protection against APAP induced liver injury in mouse assessed as increase in survival rate at 1 mg/kg, ip administered at 2.5 hrs […]; assay type: functional
Method in brief: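 Wild-type mice given oral APAP 400 mg/kg, then i.p. vehicle, NAC 250 mg/kg, 1 mg/kg test agent, or NAC plus test agent at 1.5 or 2.5 h. Mortality was tracked with n = 10–11 per group, Mantel-Cox test. Separately, TUNEL was done on liver after 200 mg/kg APAP with treatment at 2.5 h.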

[9] = biological target: Serine/threonine-protein kinase/endoribonuclease IRE1 (Homo sapiens) (UniProt O75460); assay: Inhibition of ERN1 (unknown origin) assessed as remaining activity at 1 uM by Kinome scan method relative to control
Sequence of Serine/threonine-protein kinase/endoribonuclease IRE1 (Homo sapiens) (O75460 19-977 limits assumed): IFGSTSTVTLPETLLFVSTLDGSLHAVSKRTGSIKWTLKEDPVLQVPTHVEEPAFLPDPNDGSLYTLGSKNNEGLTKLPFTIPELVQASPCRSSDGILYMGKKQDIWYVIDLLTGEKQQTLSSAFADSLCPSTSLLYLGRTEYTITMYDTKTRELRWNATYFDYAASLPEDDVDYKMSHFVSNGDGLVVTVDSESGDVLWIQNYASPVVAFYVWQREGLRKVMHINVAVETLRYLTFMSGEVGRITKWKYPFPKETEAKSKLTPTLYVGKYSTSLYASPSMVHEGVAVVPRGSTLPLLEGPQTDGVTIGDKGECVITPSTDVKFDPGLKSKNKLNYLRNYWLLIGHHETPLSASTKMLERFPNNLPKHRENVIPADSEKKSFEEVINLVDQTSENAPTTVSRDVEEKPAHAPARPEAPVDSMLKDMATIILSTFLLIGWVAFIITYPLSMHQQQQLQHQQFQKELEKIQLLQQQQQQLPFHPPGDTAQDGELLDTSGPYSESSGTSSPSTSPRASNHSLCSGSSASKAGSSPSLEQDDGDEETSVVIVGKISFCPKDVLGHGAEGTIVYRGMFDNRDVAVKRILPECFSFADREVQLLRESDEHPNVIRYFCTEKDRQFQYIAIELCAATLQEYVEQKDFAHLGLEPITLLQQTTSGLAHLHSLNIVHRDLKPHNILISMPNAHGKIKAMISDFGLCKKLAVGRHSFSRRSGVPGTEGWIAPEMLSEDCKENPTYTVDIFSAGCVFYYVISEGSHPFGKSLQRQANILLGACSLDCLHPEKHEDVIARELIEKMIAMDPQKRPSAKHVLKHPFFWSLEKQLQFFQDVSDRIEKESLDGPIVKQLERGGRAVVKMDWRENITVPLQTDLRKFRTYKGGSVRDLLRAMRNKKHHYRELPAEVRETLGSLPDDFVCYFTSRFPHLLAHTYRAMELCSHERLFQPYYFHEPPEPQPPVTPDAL

[10] = biological target: Death-associated protein kinase 3 (Homo sapiens) (UniProt O43293); assay: Inhibition of DAPK3 (unknown origin) assessed as remaining activity at 1 uM by Kinome scan method relative to control
Method in brief: (§1)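 Active-site-dependent competition-binding profiling (KINOMEscan) at 1 μM against a 468-kinase panel; compound supplied from a 10 mM DMSO stock. Read-out is ctrl% = (test signal − positive control signal)/(negative control signal − positive control signal) × 100. DMSO is the negative control (100%) and a control compound the positive control (0%). Lower ctrl% means tighter binding.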

Mus musculus [11] = assay: Anti-colitis activity against DSS-induced mouse assessed as suppression in disease activity index at 1 mg/kg, ip administrated daily for over 1 to 21 days; assay type: functional, organism-based; conditions: time 1-21 day
Method in brief: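 Colitis was induced in wild-type mice with DSS on days 1–7, with vehicle or 1 mg/kg daily (n = 12 per group). Disease activity index (diarrhea, rectal bleeding) was scored daily over days 1–21. Student's t test at each time point.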

[12] = biological target: Cyclin-dependent kinase 8 (Homo sapiens) (UniProt P49336); assay: Inhibition of CDK8 (unknown origin) assessed as remaining activity at 1 uM by Kinome scan method relative to control; method in brief: as §1
[13] = biological target: Serine/threonine-protein kinase BRSK2 (Homo sapiens) (UniProt Q8IWQ3); assay: Inhibition of BRSK2 (unknown origin) assessed as remaining activity at 1 uM by Kinome scan method relative to control
Method in brief: (§2)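 Active-site-dependent competition-binding (KINOMEscan) panel of 468 kinases, test compound at 1 μM (from a 10 mM DMSO stock). Read-out is ctrl% = (test signal − positive control signal)/(negative control signal − positive control signal) × 100. DMSO is the negative control (100%) and a control compound is the positive control (0%). Lower ctrl% means tighter binding.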

[14] = biological target: Cyclin-dependent kinase-like 2 (Homo sapiens) (UniProt Q92772); assay: Inhibition of CDKL2 (unknown origin) assessed as remaining activity at 1 uM by Kinome scan method relative to control; method in brief: as §1
Sequence of Cyclin-dependent kinase-like 2 (Homo sapiens) (Q92772 whole entry): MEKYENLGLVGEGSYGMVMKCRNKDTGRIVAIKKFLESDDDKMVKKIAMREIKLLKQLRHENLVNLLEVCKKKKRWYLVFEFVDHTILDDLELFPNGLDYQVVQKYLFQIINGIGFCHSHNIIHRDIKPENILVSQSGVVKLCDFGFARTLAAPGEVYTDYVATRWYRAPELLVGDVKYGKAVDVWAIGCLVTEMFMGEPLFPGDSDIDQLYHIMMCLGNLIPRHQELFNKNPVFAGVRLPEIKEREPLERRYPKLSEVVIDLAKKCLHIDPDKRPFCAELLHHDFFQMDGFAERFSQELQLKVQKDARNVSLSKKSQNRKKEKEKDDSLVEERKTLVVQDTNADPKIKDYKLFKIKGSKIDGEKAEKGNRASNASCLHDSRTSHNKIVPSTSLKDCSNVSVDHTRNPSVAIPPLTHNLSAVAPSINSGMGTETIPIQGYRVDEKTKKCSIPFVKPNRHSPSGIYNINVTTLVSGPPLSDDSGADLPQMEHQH

[15] = tested on: Proto-oncogene tyrosine-protein kinase receptor Ret (Homo sapiens), P07949 [V804M]; assay: Inhibition of RET V804M (unknown origin) assessed as remaining activity at 1 uM by Kinome scan method relative to control
[16] = biological target: Phosphatidylinositol 4,5-bisphosphate 3-kinase catalytic subunit alpha isoform (Homo sapiens) (UniProt P42336); assay: Inhibition of PIK3CA (unknown origin) assessed as remaining activity at 1 uM by Kinome scan method relative to control
[17] = biological target: Serine/threonine-protein kinase Sgk1 (Homo sapiens) (UniProt O00141); assay: Inhibition of SGK (unknown origin) assessed as remaining activity at 1 uM by Kinome scan method relative to control
Sequence of Serine/threonine-protein kinase Sgk1 (Homo sapiens) (O00141 whole entry): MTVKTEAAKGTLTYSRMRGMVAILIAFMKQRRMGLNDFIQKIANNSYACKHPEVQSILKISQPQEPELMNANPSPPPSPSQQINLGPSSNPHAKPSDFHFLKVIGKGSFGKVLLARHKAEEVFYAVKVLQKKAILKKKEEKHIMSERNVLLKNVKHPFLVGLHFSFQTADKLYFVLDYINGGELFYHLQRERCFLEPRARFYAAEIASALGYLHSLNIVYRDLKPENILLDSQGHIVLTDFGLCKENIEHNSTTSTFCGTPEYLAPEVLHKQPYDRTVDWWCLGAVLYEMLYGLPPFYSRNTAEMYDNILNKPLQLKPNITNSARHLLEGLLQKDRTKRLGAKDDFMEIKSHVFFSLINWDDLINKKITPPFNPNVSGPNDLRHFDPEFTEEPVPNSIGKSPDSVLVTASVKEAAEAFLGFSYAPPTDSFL

[18] = biological target: Activin receptor type-2B (Homo sapiens) (UniProt Q13705); assay: Inhibition of ACVR2B (unknown origin) assessed as remaining activity at 1 uM by Kinome scan method relative to control; method in brief: as §2
Sequence of Activin receptor type-2B (Homo sapiens) (Q13705 whole entry): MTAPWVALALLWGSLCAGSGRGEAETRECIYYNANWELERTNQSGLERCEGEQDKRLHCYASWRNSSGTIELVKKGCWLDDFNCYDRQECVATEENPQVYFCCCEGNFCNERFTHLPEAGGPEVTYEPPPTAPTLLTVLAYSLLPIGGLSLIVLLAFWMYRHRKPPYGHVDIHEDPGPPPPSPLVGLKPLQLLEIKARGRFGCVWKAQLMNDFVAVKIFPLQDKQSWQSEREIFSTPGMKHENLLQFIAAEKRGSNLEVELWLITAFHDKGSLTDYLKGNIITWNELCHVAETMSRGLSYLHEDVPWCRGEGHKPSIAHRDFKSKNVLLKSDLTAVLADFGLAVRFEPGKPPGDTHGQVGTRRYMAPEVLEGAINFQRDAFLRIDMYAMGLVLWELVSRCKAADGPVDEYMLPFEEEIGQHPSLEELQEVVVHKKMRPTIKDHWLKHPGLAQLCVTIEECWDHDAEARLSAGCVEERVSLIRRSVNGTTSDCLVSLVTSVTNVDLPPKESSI

Homo sapiens = species on record: Homo sapiens; assay: Inhibition of recombinant His-tagged full-length MST1 Y101F mutant (unknown origin) expressing in Escherichia coli assessed as GST-tagged MOB1 phosphorylation level at 0.01 to 1 uM incubated for 15 min by immunoblot analysis; conditions: dose 0.01-1 µM
[19] = biological target: Serine/threonine-protein kinase WNK2 (Homo sapiens) (UniProt Q9Y3S1); assay: Inhibition of WNK2 (unknown origin) assessed as remaining activity at 1 uM by Kinome scan method relative to control
[20] = biological target: Cyclin-dependent kinase 3 (Homo sapiens) (UniProt Q00526); assay: Inhibition of CDK3 (unknown origin) assessed as remaining activity at 1 uM by Kinome scan method relative to control; method in brief: as §1
[21] = biological target: Atypical kinase COQ8A, mitochondrial (Homo sapiens) (UniProt Q8NI60); assay: Inhibition of ADCK3 (unknown origin) assessed as remaining activity at 1 uM by Kinome scan method relative to control; method in brief: as §2
[22] = biological target: Serine/threonine-protein kinase SIK3 (Homo sapiens) (UniProt Q9Y2K2); assay: Inhibition of QSK (unknown origin) assessed as remaining activity at 1 uM by Kinome scan method relative to control
[23] = biological target: Serine/threonine-protein kinase TAO2 (Homo sapiens) (UniProt Q9UL54); assay: Inhibition of TAOK2 (unknown origin) assessed as remaining activity at 1 uM by Kinome scan method relative to control
[24] = biological target: Serine/threonine-protein kinase WNK1 (Homo sapiens) (UniProt Q9H4A3); assay: Inhibition of WNK1 (unknown origin) assessed as remaining activity at 1 uM by Kinome scan method relative to control

## CN1C(=O)c2sccc2N(C)c2nc(Nc3ccc(S(N)(=O)=O)cc3)ncc21
HepG2
  inhibition: Active
[1]
  Activity: 98%
[2]
  Activity: 76%
[3]
  Activity: 56%
[4]
  Activity: 63%
[5]
  Activity: 100%
[6]
  Activity: 100%
Mus musculus [7]
  Activity: Active
Mus musculus [8]
  Activity: ~40%
[9]
  Activity: 65%
[10]
  Activity: 94%
Mus musculus [11]
  Activity: Active
[12]
  Activity: 94%
[13]
  Activity: 99%
[14]
  Activity: 97%
[15]
  Activity: 92%
[16]
  Activity: 88%
[17]
  Activity: 96%
[18]
  Activity: 100%
Homo sapiens
  inhibition: Active
[19]
  Activity: 78%
[20]
  Activity: 100%
[21]
  Activity: 92%
[22]
  Activity: 87%
[23]
  Activity: 3.4%
[24]
  Activity: 97%
